TMEM16A act – activates or potentiates the mouse TMEM16A chloride channel; Q8BHY3; HEK293 TMEM16A/YFP-H148Q/I152L, iodide quench fluorescence; hits give low values; B-score at 10 µM; 340,000 tested, 0.3% active; AID 623877;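 active = fluorescence-ratio B-score plate-corrected deviation score at least 3 library SD below zero, with starting fluorescence score within 5 deviations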;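 note: channel opened by trigger with iodide after compound preincubation; score built on the fluorescence ratio of max minus min over baseline; more negative score means more quench and so TMEM16A activation or potentiation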
Target sequence (Q8BHY3 whole entry, looked up): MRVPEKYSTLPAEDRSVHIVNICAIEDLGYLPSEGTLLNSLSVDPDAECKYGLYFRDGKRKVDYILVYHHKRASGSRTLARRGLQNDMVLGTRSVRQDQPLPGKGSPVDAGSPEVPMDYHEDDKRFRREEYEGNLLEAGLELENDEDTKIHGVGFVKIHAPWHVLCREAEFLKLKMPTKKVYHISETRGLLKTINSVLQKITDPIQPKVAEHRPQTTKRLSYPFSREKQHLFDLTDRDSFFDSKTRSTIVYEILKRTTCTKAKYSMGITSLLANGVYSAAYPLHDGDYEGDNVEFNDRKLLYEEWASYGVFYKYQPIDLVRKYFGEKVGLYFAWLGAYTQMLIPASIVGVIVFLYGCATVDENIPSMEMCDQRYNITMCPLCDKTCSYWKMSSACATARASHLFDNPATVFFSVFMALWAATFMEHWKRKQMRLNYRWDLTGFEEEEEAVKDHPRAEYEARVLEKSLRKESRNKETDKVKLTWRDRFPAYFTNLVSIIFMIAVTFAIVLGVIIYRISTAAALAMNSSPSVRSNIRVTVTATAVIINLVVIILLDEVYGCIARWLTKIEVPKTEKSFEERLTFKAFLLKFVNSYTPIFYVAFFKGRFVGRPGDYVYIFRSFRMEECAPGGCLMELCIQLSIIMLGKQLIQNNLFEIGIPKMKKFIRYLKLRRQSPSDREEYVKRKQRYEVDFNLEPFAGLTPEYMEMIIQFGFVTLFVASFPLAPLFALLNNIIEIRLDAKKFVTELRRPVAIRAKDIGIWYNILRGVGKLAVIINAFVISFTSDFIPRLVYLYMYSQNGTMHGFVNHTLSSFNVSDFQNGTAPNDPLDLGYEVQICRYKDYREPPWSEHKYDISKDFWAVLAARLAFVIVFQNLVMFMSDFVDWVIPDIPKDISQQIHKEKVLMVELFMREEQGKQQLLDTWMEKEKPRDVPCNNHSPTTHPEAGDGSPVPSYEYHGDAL
MC4R barr agon – agonists of human melanocortin 4 receptor (MC4R) beta-arrestin | P32245 | U2OS MC4R beta-arrestin complementation, luminescence; percent of melanotan II response, DMSO zero | activation, % at 8.9 µM | 360,000 tested, 0.98% active | AID 540308;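 active = activation above a per-plate cutoff, the mean activation of sample wells on that plate plus 3 SD, cut at about 8% in these data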
MIN6 prolif – MIN6 beta-cell proliferation induction; MIN6 cells proliferation, ATPlite luminescence, 48 h; cells starved in 0.2% serum; 100% = growth in 10% serum; proliferation, % at 10 µM; 330,000 tested, 0.29% active;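 active = compounds whose signal lies at least 3.5 SD above the mean of all wells on their plate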;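 note: 0% = DMSO-treated cells in low-serum medium and 100% = 10% serum control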
MC4R antagonist – antagonists of human melanocortin 4 receptor (MC4R); P32245; MC4R-expressing cells, MTII-stimulated cAMP, LANCE TR-FRET; inhibition, % at 6.5 µM; 360,000 tested, 0.48% active; AID 540295;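 active = inhibition above its plate's cutoff, the mean of tested wells on that plate plus 3 SD, cut at about 29% in these data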;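 note: 0% = Melanotan II alone and 100% = Melanotan II plus saturating MCL0020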
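System: U2OS cells stably expressing human melanocortin 4 receptor (MC4R). Reagent: Melanotan II challenge after compound preincubation. Doses: 6.5 µM. Times: 30-min compound, 1-h challenge, 1-h detection, room temperature. Measured by: TR-FRET with Eu-cAMP and labeled anti-cAMP, 671 nm. Replicates: singlicate.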
m5-HT2A agonist – agonists of mouse serotonin 5-HT2A receptor (HTR2A) | CHO-K1 mHTR2A beta-arrestin complementation, luminescence; percent of 30 µM serotonin response | activation, % at 7.6 µM | 360,000 tested, 0.66% active | AID 624169;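 active = activation above a run cutoff, the mean activation of all tested compounds plus 3 SD, cut at about 14% in these data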;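 note: 0% = plate median of compound wells and 100% = 30 µM serotonin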
ANO1 block – inhibitors of mouse TMEM16A calcium-activated chloride channel; Q8BHY3; HEK293 TMEM16A/YFP iodide influx fluorescence, ionomycin; normalized B-score (activity score, 25-100; higher = stronger inhibition) at 10 µM; 310,000 tested, 1.2% active; AID 588511;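 active = ratio plate-corrected score three or more library SD toward inhibition, starting fluorescence score within five deviations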;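 note: score derived from kinetic fluorescence span divided by baseline fluorescence per well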
MOR ag counter – OPRM1 agonism in mouse HTR2A counterscreen. shares compounds with m5-HT2A agonist. U2OS OPRM1 beta-arrestin PathHunter, luminescence; DMSO 0%, DAMGO 9.3 µM 100%. activation, % at 9.3 µM. 2,300 tested, 5.3% active;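 active = mean activation above the mean of DMSO-only wells plus 3 SD, cut at about 0.5% in these data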
m5-HT2A ag conf – mouse HTR2A agonism confirmed. CHO-K1 PathHunter beta-arrestin recruitment, luminescence; DMSO 0%, 30 µM serotonin 100%. AID 624381. shares compounds with m5-HT2A agonist. 2,300 tested, 19% active. activation, % at 7.6 µM;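 active = mean activation across triplicates above the hit threshold derived in the original primary screen, cut at about 15% in these data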
* = called active by the depositor; i = inactive; / = no result shown. In the library only some 3.4% were active in any assay of this set; here they are far more common.

SMILES | TMEM16A act | MC4R barr agon | MIN6 prolif | MC4R antagonist | m5-HT2A agonist | ANO1 block | MOR ag counter | m5-HT2A ag conf
COc1cc2ccccc2cc1C(=O)O | i | -1 | -1 | 0 | 0 | i | / | /
O=C(OCC(=O)N1CCCC1=O)c1ccc(Cl)cc1[N+](=O)[O-] | i | -1 | -4 | 6 | 0 | i | / | /
O=C(CCN1C(=O)NC2(CCCC2)C1=O)Nc1ccc(-c2nc3ccccc3s2)cc1 | i | 2 | -5 | 14 | 10 | / | / | /
Cc1c(C(=O)NCc2c(F)cc(F)cc2F)oc2ccc(S(=O)(=O)N3CCOCC3)cc12 | i | 0 | 1 | 10 | 5 | i | / | /
CC1CCCCN1CC(O)COCc1ccc(Cl)cc1 (centres undefined) | i | -1 | -1 | 10 | 5 | i | / | /
CC(=NNC(=O)CSCC(=O)NN=C(C)c1ccccc1)c1ccccc1 | i | 3 | / | 12 | -2 | / | / | /
COC(=O)C(C)Sc1nnc(Cc2cc(=O)[nH]c(=O)[nH]2)n1-c1cc(C)ccc1C (centres undefined) | i | -1 | 2 | -1 | 31* | i | 0 | -3
CC(C)C(=O)Nc1cccc(-c2nc3ncccc3o2)c1 | i | -2 | 0 | 3 | 26* | i | -1 | 3
C#CCOCCOCCOCCNc1nc(N2CCN(C(=O)CCCCCCCCCCNC(=O)Cn3cc(CCCCCN)nn3)CC2)nc(N2CCN(C(=O)CCCCCCCCCCNC(=O)Cn3cc(C[C@@H](C)O)nn3)CC2)n1 | i | 1 | -7 | 6 | 11 | i | / | /
COc1ccc2[nH]cc(CCNC(=O)C3CCCCC3)c2c1 | i | 0 | -2 | 1 | 15* | i | -1 | 9
N#Cc1ccsc1NC(=O)c1cccc([N+](=O)[O-])c1 | i | -2 | -3 | -2 | 1 | i | / | /
O=[N+]([O-])c1cccc(-c2ccc(/C=N/NC(=S)NCc3ccco3)o2)c1 | i | 4 | -1 | -2 | 20* | i | 0 | -1
CSc1ccccc1C(=O)N1CCC(CCC(=O)NC2CC2)CC1 | i | -3 | 0 | -6 | 15* | i | -1 | -4
CCCCCCCCN1C(=O)[C@H](CC(=O)NCc2ccccc2)C[C@@]2(C(=O)OC)CCCCC=C12 | / | / | / | / | 2 | / | / | /
Cc1ccsc1C(=O)N1CCN(C(=O)c2ccco2)CC1 | i | -2 | 1 | -4 | 17* | / | -1 | -4
COc1ccc(CC(=O)Nc2cc(S(C)(=O)=O)ccc2Cl)cc1S(=O)(=O)N1CCOCC1 | i | -1 | / | 2 | -3 | / | / | /
O=C(Nc1ccn(CCCN2CCN(c3ncccn3)CC2)c(=O)n1)OCc1ccccc1 | / | -2 | / | 6 | 25* | / | 0 | 29*
CC(C)N=c1c([N+](=O)[O-])nn(C)n1O | i | -3 | 2 | 2 | 15* | i | -1 | -3
COc1ccc(CN2C(=O)C(CC(=O)NC3CC3)CC(C(=O)N(C)C)=C2C)cc1 (centres undefined) | / | -1 | / | 5 | -4 | / | / | /
O=C(Nc1ccc(NC(=O)c2ccc([N+](=O)[O-])cc2[N+](=O)[O-])cc1)c1ccco1 | i | -1 | -3 | 3 | 3 | i | / | /
Cc1cc(-c2cccs2)c2c(n1)sc1c(=O)[nH]c(=O)[nH]c12 | i | 1 | 3 | -6 | 17* | i | -1 | -3
O=C(Cc1cccs1)NCc1ccccc1Br | i | -2 | -2 | 7 | 1 | i | / | /
CC(C)c1ccc(CN(C(=O)c2cccs2)C2CCS(=O)(=O)C2)cc1 (centres undefined) | i | 0 | 0 | 3 | 15* | i | -1 | -4
O=C(N/N=C/c1ccc(OC(=O)c2ccccc2)c([N+](=O)[O-])c1)c1ccc(O)cc1 | i | 1 | -6 | -13 | 16* | i | -1 | -6
C[C@H]1CN([C@@H](C)CO)C(=O)c2cccc(NC(=O)c3nc4ccccc4s3)c2O[C@H]1CN(C)C(=O)Nc1ccc(F)cc1 | i | -1 | -5 | 27 | -5 | / | / | /
SMILES | TMEM16A act | MC4R barr agon | MIN6 prolif | MC4R antagonist | m5-HT2A agonist | ANO1 block | MOR ag counter | m5-HT2A ag conf
CCCCc1cc(=O)oc2cc(OC(C)C(=O)NCc3ccccn3)c(Cl)cc12 (centres undefined) | i | -3 | -2 | 7 | 17* | i | 0 | -3
Cc1cccc(/C(N)=N/OC(=O)c2ccncc2)c1 | i | -1 | -6 | 18 | 25* | i | 0.6* | 1
O=C1CC(C(=O)NCc2ccccc2)N=C(N2CCCCC2)N1 (centres undefined) | i | -1 | -2 | 0 | 2 | i | / | /
O=C(CCN1C(=O)c2cccc3cccc(c23)C1=O)NCc1ccco1 | i | 0 | -3 | 4 | 16* | i | -1 | -2
Cc1ccc(-n2nc3c(=O)n(CCCC(=O)NCCN4CCN(C)CC4)nc(C)c3c2C)cc1 | i | 0 | -3 | -4 | 21* | i | 0 | 1
CCOC(=O)c1nnn(CC(=O)N2N=C(c3ccccc3)CC2c2ccccc2)c1C(=O)OCC (centres undefined) | i | -1 | -3 | 19 | -4 | i | / | /
CCOC(=O)C1CCN(S(=O)(=O)c2cn(C)c(=O)n(C)c2=O)CC1 | i | -2 | -1 | 4 | -3 | i | / | /
Cn1c(=O)[nH]c(=O)c2c1nc(N1CCCC1)n2CCO | i | 2 | -1 | 11 | 22* | i | 0 | -1
COc1ccccc1C(=O)NNC(=O)C1CC=CCC1 (centres undefined) | i | -2 | -1 | -6 | 19* | i | -1 | 1
CCCCCC(=O)Nc1cccc(C2=NOC3(C2)C[C@H](C(N)=O)N(C(=O)COc2ccc(Cl)cc2)C3)c1 (some centres undefined) | i | -1 | 2 | 8 | 22* | i | 0 | 7
O=C(Nc1ccccc1)Nc1ccccc1C(=O)NCC1CC1 | i | 5 | 1 | -3 | 2 | i | / | /
CC(=O)C1=C(C)NC(=O)NC1c1ccc(Cl)cc1 (centres undefined) | i | -1 | -1 | 9 | 17* | i | -1 | -3
CCCS(=O)(=O)NC(=O)C1(C)CCCN(C(=O)c2ccccc2C(F)(F)F)C1 (centres undefined) | / | 0 | / | 5 | 20* | / | 0 | 3

Screens deposited in PubChem by several laboratories.
